In ChEMBL document CHEMBL4152304, “Design, synthesis and anticancer activity of fluorocyclopentenyl-purines and - pyrimidines” (Eur J Med Chem, 2018):
pIC50: −log10 of the molar value.

What was measured:
Assay type in all cases: functional, cell-based
SK-HEP1 = experiment: Cytotoxicity against human SKHEP1 cells assessed as decrease in cell viability after 72 hrs by SRB assay; conditions: SK-HEP1, 72 h
How it was run: (§1)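 Maintained in DMEM with 10% FBS and penicillin/streptomycin/amphotericin B at 37 °C in humidified 5% CO2; cell lines from the Korean Cell Line Bank. Plated at 5 × 10^4 cells/mL and treated with various concentrations for 72 h. Then 10% TCA fixation, 0.4% SRB staining in 1% acetic acid, solubilisation in 10 mM Tris pH 10.0 and absorbance at 515 nm. Viability is versus vehicle control; IC50 from nonlinear regression.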

HCT-116 = experiment: Cytotoxicity against human HCT116 cells assessed as decrease in cell viability after 72 hrs by SRB assay; conditions: HCT-116, 72 h
How it was run: (§2)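 Cells from the Korean Cell Line Bank were grown in RPMI 1640 with 10% FBS and penicillin/streptomycin/amphotericin B at 37 °C under 5% CO2. They were seeded at 5 × 10^4 cells/mL and exposed to a range of compound concentrations for 72 h. Cells were fixed in 10% TCA and stained with 0.4% SRB in 1% acetic acid. Dye was dissolved in 10 mM Tris (pH 10.0) and read at A515. Viability is relative to vehicle; IC50 by nonlinear regression.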

SNU-638 = experiment: Cytotoxicity against human SNU638 cells assessed as decrease in cell viability after 72 hrs by SRB assay; conditions: SNU-638, 72 h; how it was run: as §2
A549 = experiment: Cytotoxicity against human A549 cells assessed as decrease in cell viability after 72 hrs by SRB assay; conditions: A549, 72 h; how it was run: as §2
MDA-MB-231 = experiment: Cytotoxicity against human MDA-MB-231 cells assessed as decrease in cell viability after 72 hrs by SRB assay; conditions: MDA-MB-231, 72 h; how it was run: as §1
PC-3 = experiment: Cytotoxicity against human PC3 cells assessed as decrease in cell viability after 72 hrs by SRB assay; conditions: PC-3, 72 h; how it was run: as §2

Structure (SMILES): Nc1nc(NC2CC2)c2ncn([C@@H]3C(F)=C(CO)[C@@H](O)[C@H]3O)c2n1
- pIC50 (SK-HEP1): < 4.00
- pIC50 (HCT-116): < 4.00
- pIC50 (SNU-638): < 4.00
- pIC50 (A549): < 4.00
- pIC50 (MDA-MB-231): < 4.00
- pIC50 (PC-3): < 4.00

Structure (SMILES): Nc1ccn([C@@H]2O[C@H](CO)[C@@H](O)[C@@H]2O)c(=O)n1 [CYTARABINE]
- pIC50 (SK-HEP1): 5.74
- pIC50 (HCT-116): 5.36
- pIC50 (SNU-638): 5.97
- pIC50 (A549): 5.76
- pIC50 (MDA-MB-231): 4.98
- pIC50 (PC-3): 4.32

Structure (SMILES): O=c1nc(O)c(Cl)cn1[C@@H]1C(F)=C(CO)[C@@H](O)[C@H]1O
- pIC50 (SK-HEP1): < 4.00
- pIC50 (HCT-116): < 4.00
- pIC50 (SNU-638): 4.06
- pIC50 (A549): < 4.00
- pIC50 (MDA-MB-231): < 4.00
- pIC50 (PC-3): 4.21

Structure (SMILES): Nc1ncnc2c1ncn2[C@@H]1C=C(CO)[C@@H](O)[C@H]1O [NEOPLANOCIN A]
- pIC50 (SK-HEP1): 5.63
- pIC50 (HCT-116): 5.84
- pIC50 (SNU-638): 6.09
- pIC50 (A549): 5.67
- pIC50 (MDA-MB-231): 6.07
- pIC50 (PC-3): 5.67

Structure (SMILES): CC(C)OC(=O)[C@H](C)N[P@](=O)(OCC1=C(F)[C@@H](n2cnc3c(N)ncnc32)[C@H](O)[C@@H]1O)Oc1ccccc1
- pIC50 (SK-HEP1): 4.62
- pIC50 (HCT-116): 5.34
- pIC50 (SNU-638): 5.52
- pIC50 (A549): 4.73
- pIC50 (MDA-MB-231): 4.74
- pIC50 (PC-3): 4.98

Structure (SMILES): CNc1ncnc2c1ncn2[C@@H]1C(F)=C(CO)[C@@H](O)[C@H]1O
- pIC50 (SK-HEP1): 5.56
- pIC50 (HCT-116): 5.67
- pIC50 (SNU-638): 5.64
- pIC50 (A549): 5.62
- pIC50 (MDA-MB-231): 5.09
- pIC50 (PC-3): 4.82

Structure (SMILES): OCC1=C(F)[C@@H](n2cnc3c(O)ncnc32)[C@H](O)[C@@H]1O
- pIC50 (SK-HEP1): < 4.00
- pIC50 (HCT-116): < 4.00
- pIC50 (SNU-638): < 4.00
- pIC50 (A549): < 4.00
- pIC50 (MDA-MB-231): < 4.00
- pIC50 (PC-3): < 4.00

Structure (SMILES): Nc1nc(O)c2ncn([C@@H]3C(F)=C(CO)[C@@H](O)[C@H]3O)c2n1
- pIC50 (SK-HEP1): < 4.00
- pIC50 (HCT-116): < 4.00
- pIC50 (SNU-638): < 4.00
- pIC50 (A549): < 4.00
- pIC50 (MDA-MB-231): < 4.00
- pIC50 (PC-3): < 4.00

Structure (SMILES): O=c1nc(O)c(I)cn1[C@@H]1C(F)=C(CO)[C@@H](O)[C@H]1O
- pIC50 (SK-HEP1): < 4.00
- pIC50 (HCT-116): 4.07
- pIC50 (SNU-638): 4.15
- pIC50 (A549): < 4.00
- pIC50 (MDA-MB-231): 4.26
- pIC50 (PC-3): 4.33

Structure (SMILES): O=c1nc(O)c(Br)cn1[C@@H]1C(F)=C(CO)[C@@H](O)[C@H]1O
- pIC50 (SK-HEP1): 4.12
- pIC50 (HCT-116): 4.48
- pIC50 (SNU-638): 4.50
- pIC50 (A549): < 4.00
- pIC50 (MDA-MB-231): 4.36
- pIC50 (PC-3): 4.49

Structure (SMILES): Nc1nc(=O)n([C@@H]2C(F)=C(CO)[C@@H](O)[C@H]2O)cc1Cl
- pIC50 (SK-HEP1): < 4.00
- pIC50 (HCT-116): < 4.00
- pIC50 (SNU-638): < 4.00
- pIC50 (A549): < 4.00
- pIC50 (MDA-MB-231): < 4.00
- pIC50 (PC-3): < 4.00

Structure (SMILES): Nc1nc(N)c2ncn([C@@H]3C(F)=C(CO)[C@@H](O)[C@H]3O)c2n1
- pIC50 (SK-HEP1): < 4.00
- pIC50 (HCT-116): 4.66
- pIC50 (SNU-638): 4.49
- pIC50 (A549): 4.07
- pIC50 (MDA-MB-231): 4.64
- pIC50 (PC-3): < 4.00

Structure (SMILES): O=c1nc(O)c(F)cn1[C@@H]1C(F)=C(CO)[C@@H](O)[C@H]1O
- pIC50 (SK-HEP1): 4.15
- pIC50 (HCT-116): 4.28
- pIC50 (SNU-638): 4.56
- pIC50 (A549): < 4.00
- pIC50 (MDA-MB-231): 4.17
- pIC50 (PC-3): 4.36

Structure (SMILES): OCC1=C(F)[C@@H](n2cnc3c(NC4CC4)ncnc32)[C@H](O)[C@@H]1O
- pIC50 (SK-HEP1): < 4.00
- pIC50 (HCT-116): < 4.00
- pIC50 (SNU-638): < 4.00
- pIC50 (A549): < 4.00
- pIC50 (MDA-MB-231): < 4.00
- pIC50 (PC-3): < 4.00

Structure (SMILES): Nc1nc(=O)n([C@@H]2C(F)=C(CO)[C@@H](O)[C@H]2O)cc1I
- pIC50 (SK-HEP1): < 4.00
- pIC50 (HCT-116): 4.00
- pIC50 (SNU-638): 4.08
- pIC50 (A549): < 4.00
- pIC50 (MDA-MB-231): 4.10
- pIC50 (PC-3): 4.08

Structure (SMILES): Nc1nc(=O)n([C@@H]2C(F)=C(CO)[C@@H](O)[C@H]2O)cc1Br
- pIC50 (SK-HEP1): < 4.00
- pIC50 (HCT-116): < 4.00
- pIC50 (SNU-638): < 4.00
- pIC50 (A549): < 4.00
- pIC50 (MDA-MB-231): < 4.00
- pIC50 (PC-3): < 4.00

Structure (SMILES): Nc1nc(=O)n([C@@H]2C(F)=C(CO)[C@@H](O)[C@H]2O)cc1F
- pIC50 (SK-HEP1): < 4.00
- pIC50 (HCT-116): < 4.00
- pIC50 (SNU-638): < 4.00
- pIC50 (A549): < 4.00
- pIC50 (MDA-MB-231): < 4.00
- pIC50 (PC-3): < 4.00
